System: Neutrophil
Experiment: Antiinflammatory activity in human neutrophils assessed as fMLP-induced superoxide release after 5 mins by spectrometry
Assay type: functional, cell-based
Method in brief: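 Neutrophils isolated from venous blood of healthy volunteers (20–35 years) by double-gradient Ficoll–Hypaque centrifugation, with hypotonic lysis of red cells. Cells at 1 × 10^6 cells/mL pretreated with test agents (100 µmol/L) at 37 °C for 5 min. Then stimulated with fMLP (1 µmol/L) with ferricytochrome c (0.5 mg/mL). Extracellular O2•– read continuously at 550 nm. Inhibition % = [(control−resting)−(compound−resting)]/(control−resting) × 100.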

IC50	Compound
> 100 µM	Cn1c(=O)c2c(c3ccccc31)OC(C)(C)[C@@H]1[C@@H]2C[C@]2(C)C[C@H]1c1c(c3ccccc3n(C)c1=O)O2 [PARAENSIDIMERIN C]
4.28 µM	Cn1c(=O)c2c(c3ccccc31)OC(C)(C)C=C2
> 100 µM	C[C@H](c1ccccc1)c1cccc([C@@H](C)c2ccccc2)c1O
> 100 µM	COc1c2ccoc2nc2c(OC)cccc12 [GAMMA-FAGARINE]
9.64 µM	CC(C)=CCOc1ccc(/C=C/CO)cc1 [EVOFOLIN C]
> 100 µM	COc1cc(C=O)cc(OC)c1O [SYRINGALDEHYDE]
77.5 µM	COc1cc2oc(=O)ccc2cc1O [ISOSCOPOLETIN]
> 100 µM	Cn1c(=O)c2c(c3ccccc31)O[C@]1(C)C[C@@H]3c4c(c5ccccc5[nH]c4=O)OC(C)(C)[C@H]3[C@H]2C1
> 100 µM	COc1cc2ccc(=O)oc2cc1OC [SCOPARONE]
47.1 µM	COc1cc2ccc(=O)oc2c(OC)c1OC [FRAXIDIN METHYL ETHER]
> 100 µM	COc1cc(/C=C/CO)ccc1OCC=C(C)C
32.5 µM	CC(C)Cc1ccc(C(C)C(=O)O)cc1 (centres undefined) [IBUPROFEN]
> 100 µM	CC(c1ccccc1)c1ccc(O)c(C(C)c2ccccc2)c1 (centres undefined)
75.1 µM	CC(C)=CCc1cc(/C=C/CO)ccc1O
11.8 µM	COc1cc([C@@H]2Oc3c(OC)cc(/C=C/CO)cc3[C@H]2CO)cc(OC)c1O
57.3 µM	COc1c2[nH]c3occc3c(OC)c-2ccc1=O [HAPLOPINE]
32.5 µM	CC(C)(O)[C@H](O)COc1ccc(/C=C/CO)cc1
19.3 µM	COc1cc([C@H]2Oc3c(OC)cc(/C=C/C=O)cc3[C@@H]2CO)cc(OC)c1O
31.9 µM	COc1cc([C@H]2Oc3c(OC)cc(/C=C/C=O)cc3[C@@H]2CO)ccc1O
